Tested on: MS2 coat protein
Experiment: apparent Kd, MS2 coat protein; higher = weaker binding; RNA-MaP array; FMN 200 µM where present
Procedure, shortened: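 SNAP-549-labelled MS2 coat protein, doubled from 0.7 or 1.5 nM to 3 µM, was titrated over designs transcribed by stalled E. coli RNA polymerase on Illumina sequencing-chip clusters. Titrations were run without and then with constant ligand in 100 mM Tris-HCl pH 7.5, 80 mM KCl, 4 mM MgCl2, BSA, DTT, yeast tRNA and Tween-20. The apparent Kd is the median of filtered per-cluster fits to green signal normalised to red-channel RNA signal and control-cluster median Fmax.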

[1] = designed as: ON switch for flavin mononucleotide, no ligand
[2] = ligand present: flavin mononucleotide, designed as: ON switch for flavin mononucleotide
[3] = designed as: OFF switch for flavin mononucleotide, no ligand
[4] = ligand present: flavin mononucleotide, designed as: OFF switch for flavin mononucleotide

Sequence	apparent Kd [1] [nM]	apparent Kd [2] [nM]	apparent Kd [3] [nM]	apparent Kd [4] [nM]
GCGAUUUUGUAGAAGGUACGUGAUAAGACAAAGUAAGGAUAUACUGACAUGAGGAUCACCCAUGUAUAAAUAGUUAACAGUCGC	18.5	11.7		
UUAUUGUAUGUAGGAUAUGCAUAUUAUUAUUAUGCAGAAGGACAUGAGGAUCACCCAUGUAUAUUAUUAUUAUAUAUUAUAUAU			32.3	60.9
AUUUACAAGUAAGGAUAUCGGGUAUAGUUAACUCGAGAAGGUACAUGAGGAUCACCCAUGUAGUAGAUACAUAGAACUGUUUUG			13.6	12.7
UUGGACGUCGUAGGAUACGUAGGAUAUUCCUACAUGAGGAUCACCCAUGUUGACAUGGAAGAAGGACAGAAGGACGAUGUCCAU	71.6	4.95		
CAGAACGUCUGAUGAGACCCGCGGCAGGAUAUGCCUGACGUGGACAUGAGGAUCACCCAUGUAAGGCAGAAGGGCCGUUCAGUG			23	95.5
UCGAAAAUGCAAGGAUAUCAAUUAUAGCUAAAUUAGACAUGAGGAUCACCCAUGUAAAUAUGGAGUGAGAAGGUGCAAUAAUUU	453	174		
AAUGAAUAUAAAUUGUAUUUGUCGUAGGAUAUGGGUGACAUGAGGAUCACCCAUGUUGCAGACGACCAGAAGGGCGGCGGAUAU	18	18.2		
UAUAUAUAGUAAGGAUAUGUAAUUAUUUUAUUAACAGAAGGUACUGACAUGAGGAUCACCCAUGUUUUAGUGUGGGCAUGUAGA			83.5	184
UCUUUCUUUGUGAGGAUAUGCCCAAAUAAAAGCGGGCAGAAGGCACAUGAGGAUCACCCAUGUUCUGCGGUUUU			54.5	486
GGUCGUCCCAUUAACAUGAGGAUCACCCAUGUCAAAAGACAUGAGGAUAUGCUACCUAAUUGGUAGCAGAAGGCAUGGACGACC	1170	84.7		
UUGCCACAUGAGGAUCACCCAUGUGAGGAUAUGGCCCGUUUGGCGUGUGCUGGUUCUGUCAGAAGGCGCGUGGG			24.5	21.7
AAAGAGCGAGGAUAUGCGUGCCGGUGCGGCCAGCCGAUGUGACAUGAGGAUCACCCAUGUAGAAGGCGCAGAAA			14.3	14.7
UUUCAACAUGAGGAUCACCCAUGUGAGGAUAUGAUGCAGCAGUGGUCUACGCUGUGCAUCAGAAGGCACAUGUG			200	21.8
GCUGGUCGAGGAUAUACGUGACGUGCUUCGGCACGAGGUCUACAUGAGGAUCACCCAUGUAGAAGGCGACCAGC			14.5	52.7
AGAGCCUCGUGAGGAUAUACAUGAGGAUCACCCAUGUAAAUGGAAGAACGGAGGAAACUCCGAAUGUAGAAGGCACGAGGCUCA			149	1240
AUUUUGUGAGGAUAUGUGGCUUCGAUCGUGAGAUCGAGGCUACAGAAGGCACAUGAGGAUCACCCAUGUUCCUA			20.6	206
GUCCUACAUGAGGAUCACCCAUGUGAGGAUAUGGAUUCGCUGGCCGUAGCCAGUGGAUCCAGAAGGCGCAUGAU			26.9	82.8
GUGGCACAUGAGGAUCACCCAUGUCAGGAUAUCGCGUGGUUUUUUUCGGCCGCGCGCGCGAGAAGGGACGUCUU			31.1	29.1
GAGAGACAUGAGGAUCACCCAUGUAGAAUAGAACAAGGAUAUGUGGAAGGCGGAGGAGAGACAGAAGGUGUAGGAG	108	52.9		
GUCAGCUCGUGAGGAUAUACAACACUGCUUCGGCAGUGUAUUAAGAUCACAUGAGGAUCACCCAUGUAGAAGGCACAAGCUGAU			15.9	271
UUUUAACAUGAGGAUCACCCAUGUGAGGAUAUCGAAAUUUAUAUUAAUAUUUAUAAAUCGAGAAGGCACAUUUU			135	124
GGUCCGUAACAGAAGGCCGUAACUGGUGGUGGCGGAGGAUAUGUGGGCGGCCCUUGACAACAUGAGGAUCACCCAUGUAUGUAA	328	30.6		
AUGAGGUCAGGAUAUGCAUGGCGGGACUUGCGUCGUGGCGUGGAGAAGGGACAUGAGGAUCACCCAUGUGGAGU			91.4	50.5
AAAUCCGAAGGAUAUACAUCAAAAGCAAACUGACCCUCACGACAUGAGGAUCACCCAUGUAGAAGGUUGGAAAU			20.3	18.1

Sequence	apparent Kd [1] [nM]	apparent Kd [2] [nM]	apparent Kd [3] [nM]	apparent Kd [4] [nM]
GUGCCUUGGGAGAAGGCCGAUAGCAAAGCUAUCGGAGGAUAUUCAUACCGGAAACGGACAUGAGGAUCACCCAUGUGGCACAAA	1280	51.7		
GUAGCAUACCGAGGAUAUUCAUAUAGGAAACUAACAUGAGGAUCACCCAUGUGGCGAAAGCCUUGGGAGAAGGCGGAAUGCUAC	408	29.2		
AGUCGGAGCAGAGGAUAUAUACAUGAGGAUCACCCAUGUGAAUGAAUAAGCUGGAAACAGCAUGUAUAGAAGGCUGCUCCGACA			352	603
UUUUAACAUGAGGAUCACCCAUGUGAGGAUAUCGAUAUUUAUAUUAAUAUUAAUAAAACGAGAAGGCACAUUUU			71	87.2
AGAGGUCGCACAGGAUAUCAUACAUGAGGAUCACCCAUGUCAGAAAACAAAUGAGAAGGGUGCGCGUUAAUCGCUUGUGAAGAA	16.7	4.8		
GUCAGCUCGUGAGGAUAUACAUGAUAGAUCGAUUAAUUAAUUAAUUUAACAUGAGGAUCACCCAUGUAGAAGGCACGAGCUGAC			51.7	46.7
UCGUGUCAUGUAGGAUAUGACACAGGAAACUGGUCAGAAGGACAUGAGGAUCACCCAUGUAAAAUGUUCAAGAAUAACGCAUGC			78.8	161
AUUGUAGUUGUGAGGAUAUCGUAGAUUUAUUGAAACGAGAAGGCACAUGAGGAUCACCCAUGUAAGUUGUAGGU			71.2	267
AGCUACGUUUCGUAGCAGUGUCAUCGAGAAGGCCUUAUUACAUGAGGAUCACCCAUGUGGACAUGGGAGGAUAUCGAUGAUACA	61.3	8.06		
ACAUCGACAGGAUAUACGUGAGUGGAAAAAGUGUAUCCACUACAUGAGGAUCACCCAUGUAGAAGGGUCGAUGA			18.5	19.8
AAACAUGUCCGAGGAUAUCUGGAAACAUUUCCAAGAGAAGGCGGACAUGAGGAUCACCCAUGUCUCUCCUCAUCAAAUCCAAGU			24.6	287
AUUAAGCAGCAGGAUAUAAUUAUCUGAAGGUGGUUAGAAGGGCUGACAUGAGGAUCACCCAUGUGCUCUUCGUG			16.2	32.2
AUAUACUUCCAGAAGGCACAUGAGGAUCACCCAUGUACGUCUGACAUCGUGUGAGGAUAUGGAGCACGAACGCUAAAGCGGGCA			7.92	21.3
CUAUAGAUAUGAGGAUAUGUAUAUCCAACAUGAGGAUCACCCAUGUUGAUGAUCACGUAUGUAAAGCAGAAGGCAUAUCUAUAG		6.41		
GAUCCUUCUGUUAGGAUAUGCUUUGGGCUUUCGCAGCAGAAGGAACAUGAGGAUCACCCAUGUCCGAUGCCGUC			77.5	81.3
UGGUACUAGGGAGGAUAUGGCAAGAUACAUGAGGAUCACCCAUGUUUAAGAAUGCCGAGAGGCAACUAGAAGGCCCUAGUACCU	7.75	4.7		
AUGACAGGCAGAGCGCAACGGCGUACAUGAGGAUCACCCAUGUAGGAUAUGCUACACAAAGUGUAGCAGAAGGACAUGCGACGC			23.4	42.2
GGUCGUCACAUUAACAUGAGGAUCACCCAUGUCAAAAGACAUGAGGAUAUGCAUCCUAAUUGGAUGCAGAAGGCAUGGACGACC	507	32.7		
UGGAAGAGAAGAGGAUAUCCGUAGAUAACACAUGAGGAUCACCCAUGUAAGAGGGAUAGGUGAUAGGAGAAGGCUUAGAGAGGU			15.2	14.9
AUGCUUCACACAGGAUAUACAUGAGGAUCACCCAUGUGUCCUACGUAGCUGACACGAGCUACGCGGUAGAAGGGUGUGAAGCAU			18.6	93.7
GGAUAGGACAGAGGAUAUACGUGCUAGAUAUACUAGCAAAAUUUCCUCACAUGAGGAUCACCCAUGUAGAAGGCUGUCCUAUCG			15.6	399
AAGCACAGAGGAUAUACAUGGGUAAAAAAAAAAAAAAAAAAACAUGAGGAUCACCCAUGUAGAAGGCUGUGCAA			81.6	67
AAACACGGAGGAUAUACAGGUUCGGGAAACCGAACCGGCUGACAUGAGGAUCACCCAUGUAGAAGGCCGAAAUA			19.3	45.8
CCAGCGUAUGUGAGGAUAUGCUGGUCCUUGGAUCAGCAGAAGGCACAUGAGGAUCACCCAUGUGAGAACGUUGG			26.5	187
